Converted amounts (≈) assume the structure as drawn. The source made the active and inactive calls. No cut-off for these calls is given here.
Experiments:
[1] = test system: Staphylococcus epidermidis; assay: Antimicrobial activity against Staphylococcus epidermidis INCQS 00016 ATCC 12228 assessed as zone of inhibition at 5 mg/ml after 18 to 24 hrs by disc diffusion method; type: functional; conditions: ATCC 12228 INCQS 00016, read-out: IZ
[2] = test system: Staphylococcus epidermidis; assay: Ratio of MBC99.9 to MIC for Staphylococcus epidermidis INCQS 00016 ATCC 12228; type: functional, ATCC 12228 INCQS 00016
Outline: (§1)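 MBC/MIC ratio from the 24 h, 37°C microdilution MIC and the agar-plating MBC (99.9% growth inhibition). A ratio ≤2 was classed as bactericidal and ≥4 as bacteriostatic.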

[3] = test system: Staphylococcus epidermidis; assay: Antimicrobial activity against Staphylococcus epidermidis INCQS 00016 ATCC 12228 after 24 hrs by microdilution assay; type: functional; conditions: ATCC 12228 INCQS 00016, 24 h
Klebsiella pneumoniae = assay: Antimicrobial activity against Klebsiella pneumoniae INCQS 00083 ATCC 4352 assessed as zone of inhibition at 5 mg/ml after 18 to 24 hrs by disc diffusion method; type: functional; conditions: read-out: IZ
Staphylococcus aureus [4] = assay: Bactericidal activity against methicillin-resistant Staphylococcus aureus BMB9393 at 256 ug/ml incubated for 24 hrs followed by transfer of microbial suspension to agar plates and measured after 24 hrs post transfer by resazurin dye-based colorimetric analysis; type: functional, organism-based
Outline: (§2)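 From MIC wells with no visible growth, 10 µL is transferred to agar plates and incubated 24 h at 37°C. MBC is the minimum concentration inhibiting 99.9% of growth. […] Triplicate.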

Escherichia coli [5] = assay: Bactericidal activity against Escherichia coli INCQS 00033 ATCC 25922 at 256 ug/ml incubated for 24 hrs followed by transfer of microbial suspension to agar plates and measured after 24 hrs post transfer by resazurin dye-based colorimetric analysis; type: functional, organism-based; conditions: ATCC 25922 INCQS 00033
Outline: (§3)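 For MBC, 10 µL from each clear MIC well was plated on agar and incubated 24 h at 37°C. MBC is the minimum concentration inhibiting 99.9% of growth. […] Triplicate.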

Staphylococcus aureus [6] = assay: Antimicrobial activity against Staphylococcus aureus INCQS 00015 ATCC 25923 at 256 ug/ml after 24 hrs by microdilution assay; type: functional, organism-based
[7] = test system: Staphylococcus epidermidis; assay: Bactericidal activity against Staphylococcus epidermidis INCQS 00016 ATCC 12228 incubated for 24 hrs followed by transfer of microbial suspension to agar plates and measured after 24 hrs post transfer by resazurin dye-based colorimetric analysis; type: functional; conditions: ATCC 12228 INCQS 00016, 24 h, read-out: MBC99.9; outline: as §3
Staphylococcus aureus [8] = assay: Antimicrobial activity against methicillin-resistant Staphylococcus aureus BMB9393 at 256 ug/ml after 24 hrs by microdilution assay; type: functional, organism-based
Staphylococcus simulans [9] = assay: Bactericidal activity against Staphylococcus simulans INCQS 00254 ATCC 27851 at 256 ug/ml incubated for 24 hrs followed by transfer of microbial suspension to agar plates and measured after 24 hrs post transfer by resazurin dye-based colorimetric analysis; type: functional, organism-based; outline: as §3
Pseudomonas aeruginosa [10] = assay: Antimicrobial activity against Pseudomonas aeruginosa INCQS 00099 ATCC 27853 assessed as zone of inhibition at 5 mg/ml after 18 to 24 hrs by disc diffusion method; type: functional; conditions: read-out: IZ
Staphylococcus aureus [11] = assay: Antimicrobial activity against methicillin-resistant Staphylococcus aureus BMB9393 assessed as zone of inhibition at 5 mg/ml after 18 to 24 hrs by disc diffusion method; type: functional; conditions: read-out: IZ
Pseudomonas aeruginosa [12] = assay: Antimicrobial activity against Pseudomonas aeruginosa INCQS 00099 ATCC 27853 at 256 ug/ml after 24 hrs by microdilution assay; type: functional, organism-based
Pseudomonas aeruginosa [13] = assay: Bactericidal activity against Pseudomonas aeruginosa INCQS 00099 ATCC 27853 at 256 ug/ml incubated for 24 hrs followed by transfer of microbial suspension to agar plates and measured after 24 hrs post transfer by resazurin dye-based colorimetric analysis; type: functional, organism-based; outline: as §3
Proteus mirabilis = assay: Antimicrobial activity against Proteus mirabilis INCQS 00095 ATCC 15290 assessed as zone of inhibition at 5 mg/ml after 18 to 24 hrs by disc diffusion method; type: functional; conditions: read-out: IZ
Staphylococcus aureus [14] = assay: Antimicrobial activity against Staphylococcus aureus INCQS 00015 ATCC 25923 assessed as zone of inhibition at 5 mg/ml after 18 to 24 hrs by disc diffusion method; type: functional; conditions: read-out: IZ
Escherichia coli [15] = assay: Antimicrobial activity against Escherichia coli INCQS 00033 ATCC 25922 at 256 ug/ml after 24 hrs by microdilution assay; type: functional, organism-based; conditions: ATCC 25922 INCQS 00033
Enterococcus faecalis = assay: Antimicrobial activity against Enterococcus faecalis INCQS 00234 ATCC 29212 assessed as zone of inhibition at 5 mg/ml after 18 to 24 hrs by disc diffusion method; type: functional; conditions: ATCC 29212 INCQS 00234, read-out: IZ
Staphylococcus simulans [16] = assay: Antimicrobial activity against Staphylococcus simulans INCQS 00254 ATCC 27851 assessed as zone of inhibition at 5 mg/ml after 18 to 24 hrs by disc diffusion method; type: functional; conditions: read-out: IZ
Staphylococcus aureus [17] = assay: Bactericidal activity against Staphylococcus aureus INCQS 00015 ATCC 25923 at 256 ug/ml incubated for 24 hrs followed by transfer of microbial suspension to agar plates and measured after 24 hrs post transfer by resazurin dye-based colorimetric analysis; type: functional, organism-based; outline: as §3
Staphylococcus simulans [18] = assay: Antimicrobial activity against Staphylococcus simulans INCQS 00254 ATCC 27851 at 256 ug/ml after 24 hrs by microdilution assay; type: functional, organism-based
Escherichia coli [19] = assay: Antimicrobial activity against Escherichia coli INCQS 00033 ATCC 25922 assessed as zone of inhibition at 5 mg/ml after 18 to 24 hrs by disc diffusion method; type: functional; conditions: ATCC 25922 INCQS 00033, read-out: IZ
[20] = Hemolytic activity against human erythrocytes assessed as hemolysis at 200 ug/ml after 3 hrs by spectrophotometric analysis relative to control; type: ADME, cell-based, Erythrocyte; conditions: read-out: Activity
Outline: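 Erythrocytes collected in citrate tubes, washed three times with PBS pH 7.4 by centrifugation and resuspended in PBS. Incubated with compounds at 200 µg/mL for 3 h at 37°C. Released hemoglobin was read in the supernatant at 545 nm against 1% Triton X-100 (complete lysis) and 1% DMSO (negative control). Below 10% hemolysis was taken as hemocompatible. Three independent experiments.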

Staphylococcus simulans [21] = assay: Antimicrobial activity against Staphylococcus simulans INCQS 00254 ATCC 27851 after 24 hrs by microdilution assay; type: functional; conditions: INCQS 00254 ATCC 27851, 24 h
Staphylococcus simulans [22] = assay: Bactericidal activity against Staphylococcus simulans INCQS 00254 ATCC 27851 incubated for 24 hrs followed by transfer of microbial suspension to agar plates and measured after 24 hrs post transfer by resazurin dye-based colorimetric analysis; type: functional; conditions: INCQS 00254 ATCC 27851, 24 h, read-out: MBC99.9; outline: as §3
Staphylococcus aureus [23] = assay: Antimicrobial activity against Staphylococcus aureus INCQS 00015 ATCC 25923 after 24 hrs by microdilution assay; type: functional; conditions: INCQS 00015 ATCC 25923, 24 h
Staphylococcus simulans [24] = assay: Ratio of MBC99.9 to MIC for Staphylococcus simulans INCQS 00254 ATCC 27851; type: functional; outline: as §1
Staphylococcus aureus [25] = assay: Ratio of MBC99.9 to MIC for Staphylococcus aureus INCQS 00015 ATCC 25923; type: functional; outline: as §1
Staphylococcus aureus [26] = assay: Bactericidal activity against Staphylococcus aureus INCQS 00015 ATCC 25923 incubated for 24 hrs followed by transfer of microbial suspension to agar plates and measured after 24 hrs post transfer by resazurin dye-based colorimetric analysis; type: functional; conditions: INCQS 00015 ATCC 25923, 24 h, read-out: MBC99.9; outline: as §2

| SMILES | zone of inhibition at 5000 µg/mL [1] | Ratio [2] | MIC [3] | zone of inhibition at 5000 µg/mL (Klebsiella pneumoniae) | Activity (Staphylococcus aureus [4]) | Activity (Escherichia coli [5]) | Activity (Staphylococcus aureus [6]) | MBC [7] | Activity (Staphylococcus aureus [8]) | zone of inhibition at 5000 µg/mL (Pseudomonas aeruginosa [10]) | zone of inhibition at 5000 µg/mL (Staphylococcus aureus [11]) | Activity (Pseudomonas aeruginosa [12]) | Activity (Pseudomonas aeruginosa [13]) | zone of inhibition at 5000 µg/mL (Proteus mirabilis) | zone of inhibition at 5000 µg/mL (Staphylococcus aureus [14]) | Activity (Escherichia coli [15]) | zone of inhibition at 5000 µg/mL (Enterococcus faecalis) | zone of inhibition at 5000 µg/mL (Staphylococcus simulans [16]) | zone of inhibition at 5000 µg/mL (Escherichia coli [19]) | hemolysis at 3 h, 200 ug/ml [20] | other results |
| --- | --- | --- | --- | --- | --- | --- | --- | --- | --- | --- | --- | --- | --- | --- | --- | --- | --- | --- | --- | --- | --- |
| COC(=O)c1c(C)nc(C)c2c1C(=O)C(Cl)=C(NC[C@H]1O[C@@H]3OC(C)(C)O[C@@H]3[C@H]1O)C2=O | 8 mm | 1 | 32 µg/mL (≈ 68.5 µM) | 0 mm | inactive | inactive | inactive | 32 µg/mL (≈ 68.5 µM) | inactive | 0 mm | 0 mm | inactive | inactive | 0 mm | 0 mm | inactive | 0 mm | 0 mm | 0 mm | 10.1 to 14.4% | Activity (Staphylococcus simulans [9]): inactive; Activity (Staphylococcus aureus [17]): inactive; Activity (Staphylococcus simulans [18]): inactive |
| CN[C@H](CC(C)C)C(=O)N[C@H]1C(=O)N[C@@H](CC(N)=O)C(=O)N[C@H]2C(=O)N[C@H]3C(=O)N[C@H](C(=O)N[C@H](C(=O)O)c4cc(O)cc(O)c4-c4cc3ccc4O)[C@H](O)c3ccc(c(Cl)c3)Oc3cc2cc(c3O[C@@H]2O[C@H](CO)[C@@H](O)[C@H](O)[C@H]2O[C@H]2C[C@](C)(N)[C@H](O)[C@H](C)O2)Oc2ccc(cc2Cl)[C@H]1O [VANCOMYCIN] | 15 mm |  |  |  |  |  |  |  |  |  | 14 mm |  |  |  | 16 mm |  | 16 mm | 16 mm |  |  | MIC (Staphylococcus simulans [21]): 2 µg/mL (≈ 1.38 µM) |
| COC(=O)c1c(C)nc(C)c2c1C(=O)C(Cl)=C(N)C2=O | 18 mm | 1 | 32 µg/mL (≈ 109 µM) | 0 mm | inactive | inactive |  | 32 µg/mL (≈ 109 µM) | inactive | 0 mm | 12 mm | inactive | inactive | 0 mm | 15 mm | inactive | 0 mm | 16 mm | 0 mm | 10.1 to 14.4% | MBC (Staphylococcus simulans [22]): 32 µg/mL (≈ 109 µM); MIC (Staphylococcus aureus [23]): 64 µg/mL (≈ 217 µM); Ratio (Staphylococcus simulans [24]): 1; Ratio (Staphylococcus aureus [25]): 1; MIC (Staphylococcus simulans [21]): 32 µg/mL (≈ 109 µM); MBC (Staphylococcus aureus [26]): 64 µg/mL (≈ 217 µM) |
| COC(=O)c1c(C)nc(C)c2c1C(=O)C(Br)=C(NC[C@H]1O[C@@H]3OC(C)(C)O[C@@H]3[C@H]1O)C2=O | 7 mm | 1 | 64 µg/mL (≈ 125 µM) | 0 mm | inactive | inactive | inactive | 64 µg/mL (≈ 125 µM) | inactive | 0 mm | 0 mm | inactive | inactive | 0 mm | 0 mm | inactive | 0 mm | 0 mm | 0 mm | < 10% | Activity (Staphylococcus simulans [9]): inactive; Activity (Staphylococcus aureus [17]): inactive; Activity (Staphylococcus simulans [18]): inactive |
| COC(=O)c1c(C)nc(C)c2c1C(=O)C=C(NC[C@H]1O[C@@H]3OC(C)(C)O[C@@H]3[C@H]3OC(C)(C)O[C@H]31)C2=O | 9 mm | 1 | 256 µg/mL (≈ 509 µM) | 0 mm | inactive | inactive | inactive | 256 µg/mL (≈ 509 µM) | inactive | 0 mm | 0 mm | inactive | inactive | 0 mm | 0 mm | inactive | 0 mm | 0 mm | 0 mm | < 10% | Activity (Staphylococcus simulans [9]): inactive; Activity (Staphylococcus aureus [17]): inactive; Activity (Staphylococcus simulans [18]): inactive |
| COC(=O)c1c(C)nc(C)c2c1C(=O)C=C(NC[C@H]1O[C@@H]3OC(C)(C)O[C@@H]3[C@H]1O)C2=O | 10 mm | 1 | 256 µg/mL (≈ 592 µM) | 0 mm | inactive | inactive | inactive | 256 µg/mL (≈ 592 µM) | inactive | 0 mm | 0 mm | inactive | inactive | 0 mm | 0 mm | inactive | 0 mm | 0 mm | 0 mm | < 10% | Activity (Staphylococcus simulans [9]): inactive; Activity (Staphylococcus aureus [17]): inactive; Activity (Staphylococcus simulans [18]): inactive |

Source: ChEMBL document CHEMBL4270541, “Synthesis and antimicrobial evaluation of amino sugar-based naphthoquinones and isoquinoline-5,8-diones and their halogenated compounds” (Eur J Med Chem, 2018)
